# Data: ChEMBL document CHEMBL4342523, “Discovery and Development of S6821 and S7958 as Potent TAS2R8 Antagonists” (J Med Chem, 2020)
# Calls of active or inactive are those of the source. The rule behind the calls is not given here.
# Legend:
# [1] = target: T1, Taste receptor type 2 member 14 (Homo sapiens) (UniProt Q9NYV8); assay: Antagonist activity at recombinant human TAS2R14 transiently expressed in HEK293T co-expressing Galpha16gust44 assessed as inhibition of aristolochic acid-induced intracellular calcium level by measuring remaining activity at 25 uM by fluo-4AM dye based FLIPR assay relative to control; assay type: functional, cell-based
# T1 sequence (whole entry): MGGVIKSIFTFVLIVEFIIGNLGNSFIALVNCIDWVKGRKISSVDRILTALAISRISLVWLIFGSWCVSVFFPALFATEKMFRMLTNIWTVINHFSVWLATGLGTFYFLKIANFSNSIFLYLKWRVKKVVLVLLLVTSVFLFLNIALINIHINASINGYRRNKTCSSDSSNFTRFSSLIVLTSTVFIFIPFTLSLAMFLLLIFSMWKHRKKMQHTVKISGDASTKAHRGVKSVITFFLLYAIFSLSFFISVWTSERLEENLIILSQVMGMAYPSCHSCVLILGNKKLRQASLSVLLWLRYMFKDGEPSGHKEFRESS
# [2] = Stability of the compound in pH 7.1 buffer assessed as parent compound remaining measured after 24 hrs at 100 degC; assay type: physicochemical; conditions: read-out: Stability
# [3] = target: Taste receptor type 2 member 31 (Homo sapiens) (UniProt P59538); assay: Antagonist activity at recombinant human TAS2R31 transiently expressed in HEK293T co-expressing Galpha16gust44 assessed as inhibition of aristolochic acid-induced intracellular calcium level by measuring remaining activity at 25 uM by fluo-4AM dye based FLIPR assay relative to control; assay type: functional, cell-based
# [4] = target: Taste receptor type 2 member 7 (Homo sapiens) (UniProt Q9NYW3); assay: Antagonist activity at recombinant human TAS2R7 transiently expressed in HEK293T co-expressing Galpha16gust44 assessed as inhibition of chloroquine-induced intracellular calcium level by measuring remaining activity at 25 uM by fluo-4AM dye based FLIPR assay relative to control; assay type: functional, cell-based
# [5] = target: Taste receptor type 2 member 16 (Homo sapiens) (UniProt Q9NYV7); assay: Antagonist activity at recombinant human TAS2R16 transiently expressed in HEK293T co-expressing Galpha16gust44 assessed as inhibition of salicin-induced intracellular calcium level by measuring remaining activity at 25 uM by fluo-4AM dye based FLIPR assay relative to control; assay type: functional, cell-based
# [6] = Stability of the compound in pH 6 buffer assessed as parent compound remaining measured after 60 mins at 124 degC; assay type: physicochemical; conditions: read-out: Stability
# [7] = Drug metabolism in pH 7.1 buffer assessed as hydrolytic opening of hydantoin ring by measuring compound 66 formation measured under heat condition
# [8] = Maternal toxicity in po dosed Sprague-Dawley rat assessed as effect on embryo and fetal development administered via gavage during gestation period; assay type: ADME, organism-based; conditions: female, in vivo
# [9] = target: Taste receptor type 2 member 1 (Homo sapiens, UniProt Q9NYW7); assay: Agonist activity at TAS2R1 (unknown origin) by stably expressed cell-based assay
# [10] = Chronic toxicity in po dosed Sprague-Dawley rat administered daily for 90 days; assay type: organism-based; conditions: in vivo
# Homo sapiens = assay: In vivo agonist activity at TAS2R14 in human assessed as induction of intrinsic bitterness up to 150 uM in presence of low sodium buffer by 15-point bitterness scale based assay; assay type: functional, organism-based
# Method in brief: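 Human sensory test: trained external panelists, no food or drink except water ≥1 h before; compound from ethanol stock, final ethanol 0.1% (matched in blanks), in low sodium phosphate buffer pH 7.1 (0.3 mM KCl, 0.5 mM Na2HPO4, 0.175 mM KH2PO4); bitterness rated on 1–15 scale, 15 panelists × 2 replicates, Tukey's test (α = 0.05).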
# [11] = Stability of the compound in pH 9.3 buffer assessed as parent compound remaining measured after 24 hrs at room temperature; assay type: physicochemical; conditions: read-out: Stability
# [12] = Stability of the compound in pH 7.1 buffer assessed as parent compound remaining measured after 24 hrs at room temperature; assay type: physicochemical; conditions: read-out: Stability
# [13] = target: Taste receptor type 2 member 14 (Homo sapiens, UniProt Q9NYV8); assay: Agonist activity at TAS2R14 (unknown origin) by stably expressed cell-based assay
# [14] = target: T2, Taste receptor type 2 member 8 (Homo sapiens) (UniProt Q9NYW2); assay: (§1) Antagonist activity at recombinant human TAS2R8 assessed as inhibition of andrographolide-induced intracellular calcium level at 1 uM preincubated for 60 secs followed by andrographolide addition using Fura-2AM dye by cell-based fluorescent microscopic analysis; assay type: functional
# T2 sequence (whole entry): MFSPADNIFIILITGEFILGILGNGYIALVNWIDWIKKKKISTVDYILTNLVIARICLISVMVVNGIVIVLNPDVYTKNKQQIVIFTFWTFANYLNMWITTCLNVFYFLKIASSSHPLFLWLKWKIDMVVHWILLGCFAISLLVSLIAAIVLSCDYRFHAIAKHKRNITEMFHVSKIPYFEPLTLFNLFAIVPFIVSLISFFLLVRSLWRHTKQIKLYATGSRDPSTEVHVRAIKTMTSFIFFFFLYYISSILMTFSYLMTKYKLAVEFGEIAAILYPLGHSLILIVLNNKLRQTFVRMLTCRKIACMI
# Method in brief: (§2)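 TAS2R8 stable cells grown overnight on Matrigel-coated coverslips, loaded with 3 μg/mL Fura-2AM 1 h at RT in HBSS; ratiometric imaging under continuous HBSS perfusion with 100 μM andrographolide. Inhibitor 1 μM applied 60 s before and during agonist; 5 min HBSS washout between applications; only cells with initial ΔF/F > 0.5 analysed; mean and per-cell peak responses, 136 cells, 3 experiments.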
# [15] = target: T2, Taste receptor type 2 member 8 (Homo sapiens); assay: as §1, with “Reversible antagonist” for “Antagonist”, “recovery of suppression” for “inhibition”, “addition measured after 5 mins washout period” for “addition”; assay type: functional; method in brief: as §2
# [16] = Maternal toxicity in po dosed Sprague-Dawley rat administered via gavage during gestation period; assay type: ADME, organism-based; conditions: female, in vivo
# [17] = Stability of the compound in pH 2.8 buffer assessed as parent compound remaining measured after 24 hrs at room temperature; assay type: physicochemical; conditions: read-out: Stability
# [18] = target: T1, Taste receptor type 2 member 14 (Homo sapiens); assay: Agonist activity at TAS2R14 (unknown origin) at 25 uM by transiently expressed cell-based assay
# [19] = Stability of the compound in pH 5 buffer assessed as parent compound remaining measured after 24 hrs at 100 degC; assay type: physicochemical; conditions: read-out: Stability
# [20] = Stability of the compound in pH 6.5 buffer assessed as parent compound remaining measured after 30 secs at 140 degC; assay type: physicochemical; conditions: read-out: Stability
# [21] = Stability of the compound in pH 5 buffer assessed as parent compound remaining measured after 24 hrs at room temperature; assay type: physicochemical; conditions: read-out: Stability
# [22] = target: T3, Taste receptor type 2 member 1 (Homo sapiens) (UniProt Q9NYW7); assay: Agonist activity at TAS2R1 (unknown origin) at 25 uM by transiently expressed cell-based assay
# T3 sequence (whole entry): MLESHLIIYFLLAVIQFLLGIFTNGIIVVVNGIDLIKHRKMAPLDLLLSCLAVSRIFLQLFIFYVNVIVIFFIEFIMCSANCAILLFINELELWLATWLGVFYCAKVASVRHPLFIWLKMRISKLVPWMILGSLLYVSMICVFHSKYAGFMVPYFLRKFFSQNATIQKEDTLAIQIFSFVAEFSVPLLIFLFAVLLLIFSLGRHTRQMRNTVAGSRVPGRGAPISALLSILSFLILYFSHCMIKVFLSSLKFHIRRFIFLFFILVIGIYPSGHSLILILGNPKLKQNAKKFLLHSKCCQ
# Sequence of Taste receptor type 2 member 31 (Homo sapiens) (P59538 whole entry): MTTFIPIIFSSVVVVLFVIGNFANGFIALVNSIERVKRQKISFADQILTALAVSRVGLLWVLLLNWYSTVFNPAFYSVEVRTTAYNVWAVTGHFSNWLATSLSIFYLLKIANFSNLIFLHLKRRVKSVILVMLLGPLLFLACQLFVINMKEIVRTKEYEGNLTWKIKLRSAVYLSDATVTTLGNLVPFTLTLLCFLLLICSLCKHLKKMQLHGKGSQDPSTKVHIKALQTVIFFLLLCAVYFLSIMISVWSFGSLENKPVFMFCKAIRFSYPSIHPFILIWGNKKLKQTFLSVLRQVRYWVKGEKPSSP
# Sequence of Taste receptor type 2 member 7 (Homo sapiens) (Q9NYW3 whole entry): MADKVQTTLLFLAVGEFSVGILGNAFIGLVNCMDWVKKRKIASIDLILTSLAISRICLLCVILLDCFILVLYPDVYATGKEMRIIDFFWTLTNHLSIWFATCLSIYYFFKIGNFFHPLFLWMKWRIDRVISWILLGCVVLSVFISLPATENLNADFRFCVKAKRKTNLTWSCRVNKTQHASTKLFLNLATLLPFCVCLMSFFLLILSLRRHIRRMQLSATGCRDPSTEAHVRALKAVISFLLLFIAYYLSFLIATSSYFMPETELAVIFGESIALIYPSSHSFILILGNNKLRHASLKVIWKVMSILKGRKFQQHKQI
# Sequence of Taste receptor type 2 member 16 (Homo sapiens) (Q9NYV7 whole entry): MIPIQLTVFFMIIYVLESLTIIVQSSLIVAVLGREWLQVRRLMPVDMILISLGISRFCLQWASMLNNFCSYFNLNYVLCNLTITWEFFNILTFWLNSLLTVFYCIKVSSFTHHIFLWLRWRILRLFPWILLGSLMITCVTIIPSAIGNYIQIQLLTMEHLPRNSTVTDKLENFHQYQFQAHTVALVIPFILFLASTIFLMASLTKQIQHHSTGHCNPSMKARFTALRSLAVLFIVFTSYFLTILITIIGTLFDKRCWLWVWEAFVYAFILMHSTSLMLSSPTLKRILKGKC
structure (smiles),measurement,setting,value
Cc1noc(C)c1Cn1cc(N2C(=O)N(Cc3cccc(O)c3)C(C)(C)C2=O)cn1,Activity,[1],97%
same,remaining at 24 h,[2],> 99%
same,Activity,[3],59%
same,Activity,[4],92%
same,Activity,[5],88%
Cc1noc(C)c1Cn1cc(N2C(=O)CN(Cc3cccc(O)c3)C2=O)cn1,remaining at 1 h,[6],> 99%
same,Activity,[1],124%
same,Drug metabolism,[7],Metabolite detected
same,NOAEL,[8],1000 mg/kg
same,EC50,[9],150 µM
same,NOAEL at 2160 h,[10],100 mg/kg
same,remaining at 24 h,[2],55%
same,Activity,Homo sapiens,inactive
same,remaining at 24 h,[11],20%
same,remaining at 24 h,[12],> 99%
same,EC50,[13],40 µM
same,inhibition,[14],Active
same,inhibition,[15],Active
same,NOAEL,[16],1000 mg/kg
same,remaining at 24 h,[17],> 99%
same,Activity,[18],Active
same,Activity,[3],92%
same,remaining at 24 h,[19],> 99%
same,remaining at 0.5 min,[20],> 99%
same,Activity,[4],93%
same,remaining at 24 h,[21],> 99%
same,Activity,[5],98%
same,Activity,[22],Active
